Laboratory results taken from article PMC12243159 (RSC Medicinal Chemistry, 2025).

Assays:
Format in all cases: biochemical
hCA XII = hCA XII (Homo sapiens, UniProt O43570); assay: stopped-flow CO2 hydration assay, hCA XII; conditions: for Ki: KI hCA XII; for SI I/XII: ratio of KI hCA I to KI hCA XII; for SI II/XII: ratio of KI hCA II to KI hCA XII
hCA II = hCA II (Homo sapiens, UniProt P00918); assay: stopped-flow CO2 hydration assay, hCA II
Method in brief: (§1)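 Recombinant in-house enzyme, preincubated 15 min at room temperature with inhibitor. Inhibitor stock was 0.1 mM in water, diluted down to 0.01 nM. CO₂ (1.7–17 mM) hydration was followed by stopped-flow with 0.2 mM phenol red at 557 nm, in 20 mM HEPES pH 7.5 with 20 mM Na₂SO₄, over 10–100 s. Initial rates came from six traces and were corrected for the uncatalysed rate. Ki was obtained by non-linear least squares, mean of ≥3 measurements.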

hCA I = hCA I (Homo sapiens, UniProt P00915); assay: stopped-flow CO2 hydration assay, hCA I
Sequence of hCA I (P00915 whole entry): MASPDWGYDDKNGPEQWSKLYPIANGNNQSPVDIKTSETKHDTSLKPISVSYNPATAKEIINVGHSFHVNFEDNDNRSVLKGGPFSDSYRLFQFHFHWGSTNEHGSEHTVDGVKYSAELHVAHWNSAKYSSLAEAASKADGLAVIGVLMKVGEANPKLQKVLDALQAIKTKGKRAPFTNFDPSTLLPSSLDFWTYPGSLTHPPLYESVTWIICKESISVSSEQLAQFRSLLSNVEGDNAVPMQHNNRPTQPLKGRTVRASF
Method in brief: as §1

hCA IX = hCA IX (Homo sapiens, UniProt Q16790); assay: stopped-flow CO2 hydration assay, hCA IX; conditions: for SI I/IX: ratio of KI hCA I to KI hCA IX; for SI II/IX: ratio of KI hCA II to KI hCA IX

Sequence of hCA XII (O43570 25-354): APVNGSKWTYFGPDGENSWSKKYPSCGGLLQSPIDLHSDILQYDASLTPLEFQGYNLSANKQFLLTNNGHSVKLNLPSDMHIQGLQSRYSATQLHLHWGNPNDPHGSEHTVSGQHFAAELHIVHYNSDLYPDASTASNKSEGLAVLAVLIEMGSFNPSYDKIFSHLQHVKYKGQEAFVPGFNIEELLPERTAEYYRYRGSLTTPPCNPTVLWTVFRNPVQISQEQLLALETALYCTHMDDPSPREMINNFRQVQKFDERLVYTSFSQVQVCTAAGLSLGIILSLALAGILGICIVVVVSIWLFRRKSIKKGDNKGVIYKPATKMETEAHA

Ki (hCA XII; stopped-flow hydration assay) [nM] | SI I/XII (hCA XII) | SI II/XII (hCA XII) | Ki (hCA II) [nM] | Ki (hCA I) [nM] | Ki (hCA IX) [nM] | SI I/IX (hCA IX) | SI II/IX (hCA IX) | KI hCA XII (hCA XII; stopped-flow hydration assay) | SMILES
58.9 | 790 | 12.3 | 723 | 46500 | 285 | 164 | 2.54 | – | COCCOc1cc2ncnc(Nc3cccc(-c4cn(CCOCCOCCOCCNC(=O)Nc5cccc(S(N)(=O)=O)c5)nn4)c3)c2cc1OCCOC [compound 7a, 3-(3-(2-(2-(2-(2-(4-(3-((6,7-Bis(2-methoxyethoxy)quinazolin-4-yl)amino)phenyl)-1H-1,2,3-triazol-1-yl)ethoxy)ethoxy)ethoxy)ethyl)ureido)benzenesulfonamide]
57.4 | 628 | 16.6 | 950 | 36100 | 1120 | 32.1 | 0.85 | – | COCCOc1cc2ncnc(Nc3cccc(-c4cn(CCOCCOCCOCCNC(=O)Nc5ccc(S(N)(=O)=O)cc5)nn4)c3)c2cc1OCCOC [compound 7b, 4-(3-(2-(2-(2-(2-(4-(3-((6,7-Bis(2-methoxyethoxy)quinazolin-4-yl)amino)phenyl)-1H-1,2,3-triazol-1-yl)ethoxy)ethoxy)ethoxy)ethyl)ureido)benzenesulfonamide]
72 | 636 | 44.0 | 3170 | 45800 | 1920 | 23.8 | 1.65 | – | COCCOc1cc2ncnc(Nc3cccc(-c4cn(CCOCCOCCOCCNC(=S)Nc5cccc(S(N)(=O)=O)c5)nn4)c3)c2cc1OCCOC [compound 8a, 3-(3-(2-(2-(2-(2-(4-(3-((6,7-Bis(2-methoxyethoxy)quinazolin-4-yl)amino)phenyl)-1H-1,2,3-triazol-1-yl)ethoxy)ethoxy)ethoxy)ethyl)thioureido)benzenesulfonamide]
5.33 | 590 | 25.4 | 135 | 3140 | 112 | 28 | 1.2 | – | COCCOc1cc2ncnc(Nc3cccc(-c4cn(CCOCCOCCOCCNC(=S)Nc5ccc(S(N)(=O)=O)cc5)nn4)c3)c2cc1OCCOC [compound 8b, 4-(3-(2-(2-(2-(2-(4-(3-((6,7-Bis(2-methoxyethoxy)quinazolin-4-yl)amino)phenyl)-1H-1,2,3-triazol-1-yl)ethoxy)ethoxy)ethoxy)ethyl)thioureido)benzenesulfonamide]
69.7 | 47.0 | 16.5 | 1150 | 3280 | 26 | 127 | 44.57 | – | COCCOc1cc2ncnc(Nc3cccc(-c4cn(CCOCCOCCOCCNC(=S)NCc5ccc(S(N)(=O)=O)cc5)nn4)c3)c2cc1OCCOC [compound 8c, 4-(15-(4-(3-((6,7-Bis(2-methoxyethoxy)quinazolin-4-yl)amino)phenyl)-1H-1,2,3-triazol-1-yl)-3-thioxo-7,10,13-trioxa-2,4-diazapentadecyl)benzenesulfonamide]
6.49 | 142 | 16.3 | 106 | 923 | 28 | 32.6 | 3.73 | – | COCCOc1cc2ncnc(Nc3cccc(-c4cn(CCOCCOCCOCCNC(=S)NCCc5ccc(S(N)(=O)=O)cc5)nn4)c3)c2cc1OCCOC [compound 8d, 4-(16-(4-(3-((6,7-Bis(2-methoxyethoxy)quinazolin-4-yl)amino)phenyl)-1H-1,2,3-triazol-1-yl)-4-thioxo-8,11,14-trioxa-3,5-diazahexadecyl)benzenesulfonamide]
69.8 | 70.3 | 7.61 | 531 | 4910 | 1340 | 3.65 | 0.39 | – | COCCOc1cc2ncnc(Nc3cccc(-c4cn(CCOCCOCCOCCNC(=S)Nc5ccc(S(N)(=O)=O)c(C)c5Br)nn4)c3)c2cc1OCCOC [compound 9, 4-(3-(2-(2-(2-(2-(4-(3-((6,7-Bis(2-methoxyethoxy)quinazolin-4-yl)amino)phenyl)-1H-1,2,3-triazol-1-yl)ethoxy)ethoxy)ethoxy)ethyl)thioureido)-3-bromo-2-methylbenzenesulfonamide]
3300 | 0.27 | 0.08 | 253 | 903 | 4160 | 0.22 | 0.06 | – | COCCOc1cc2ncnc(Nc3cccc(-c4cn(CCOCCOCCOCCOCCOCCC(=O)NCc5ccc(S(N)(=O)=O)cc5)nn4)c3)c2cc1OCCOC [compound 10a, 1-(4-(3-((6,7-Bis(2-methoxyethoxy)quinazolin-4-yl)amino)phenyl)-1H-1,2,3-triazol-1-yl)-N-(4-sulfamoylbenzyl)-3,6,9,12,15-pentaoxaoctadecan-18-amide]
– | – | – | 33700 | 70100 | 4680 | 15.0 | 7.21 | no activity | COCCOc1cc2ncnc(Nc3cccc(-c4cn(CCOCCOCCOCCOCCOCCC(=O)NCCOc5ccc6oc(=O)ccc6c5)nn4)c3)c2cc1OCCOC [compound 11, 1-(4-(3-((6,7-Bis(2-methoxyethoxy)quinazoline-4-yl)amino)phenyl)-1H-1,2,3-triazol-1-yl)-N-(2-((2-oxo-2H-chromen-6-yl)oxy)ethyl)-3,6,9,12,15-pentaoxaoctadecan-18-amide]
6400 | 11.0 | 0.16 | 1020 | 70100 | 4470 | 15.7 | 0.23 | – | COCCOc1cc2ncnc(Nc3cccc(-c4cn(CCOCCOCCOCCOCCOCCNC(=O)Nc5cccc(S(N)(=O)=O)c5)nn4)c3)c2cc1OCCOC [compound 12a, 3-(3-(17-(4-(3-((6,7-Bis(2-methoxyethoxy)quinazoline-4-yl)amino)phenyl)-1H-1,2,3-triazol-1-yl)-3,6,9,12,15-pentaoxaheptadecyl)ureido)benzenesulfonamide]
75.3 | 329 | 1.21 | 90.8 | 24800 | 5620 | 4.41 | 0.02 | – | COCCOc1cc2ncnc(Nc3cccc(-c4cn(CCOCCOCCOCCOCCOCCNC(=O)Nc5ccc(S(N)(=O)=O)cc5)nn4)c3)c2cc1OCCOC [compound 12b, 4-(3-(17-(4-(3-((6,7-Bis(2-methoxyethoxy)quinazolin-4-yl)amino)phenyl)-1H-1,2,3-triazol-1-yl)-3,6,9,12,15-pentaoxaheptadecyl)ureido)benzenesulfonamide]
940 | 0.17 | 0.0008 | 0.8 | 160 | 387 | 0.41 | 0.002 | – | COCCOc1cc2ncnc(Nc3cccc(-c4cn(CCOCCOCCOCCOCCOCCNC(=O)NCc5ccc(S(N)(=O)=O)cc5)nn4)c3)c2cc1OCCOC [compound 12c, 4-(21-(4-(3-((6,7-Bis(2-methoxyethoxy)quinazoline-4-yl)amino)phenyl)-1H-1,2,3-triazol-1-yl)-3-oxo-7,10,13,16,19-pentaoxa-2,4-diazahenicosyl)benzenesulfonamide]
8060 | 3.51 | 1.41 | 11400 | 28300 | 242 | 117 | 46.9 | – | COCCOc1cc2ncnc(Nc3cccc(-c4cn(CCOCCOCCOCCOCCOCCNC(=O)Nc5ccc6oc(=O)ccc6c5)nn4)c3)c2cc1OCCOC [compound 13, 1-(17-(4-(3-((6,7-Bis(2-methoxyethoxy)quinazolin-4-yl)amino)phenyl)-1H-1,2,3-triazol-1-yl)-3,6,9,12,15-pentaoxaheptadecyl)-3-(2-oxo-2H-chromen-6-yl)urea]
1520 | 28.4 | 6.38 | 9710 | 43300 | 4930 | 8.79 | 1.97 | – | COCCOc1cc2ncnc(Nc3cccc(-c4cn(CCOCCOCCOCCOCCOCCNC(=S)Nc5ccc(S(N)(=O)=O)cc5)nn4)c3)c2cc1OCCOC [compound 14b, 4-(3-(17-(4-(3-((6,7-Bis(2-methoxyethoxy)quinazolin-4-yl)amino)phenyl)-1H-1,2,3-triazol-1-yl)-3,6,9,12,15-pentaoxaheptadecyl)thioureido)benzenesulfonamide]
665 | 7.48 | 1.52 | 1010 | 4980 | 3730 | 1.33 | 0.27 | – | COCCOc1cc2ncnc(Nc3cccc(-c4cn(CCOCCOCCOCCOCCOCCNC(=S)NCc5ccc(S(N)(=O)=O)cc5)nn4)c3)c2cc1OCCOC [compound 14c, 4-(21-(4-(3-((6,7-Bis(2-methoxyethoxy)quinazoline-4-yl)amino)phenyl)-1H-1,2,3-triazol-1-yl)-3-thioxo-7,10,13,16,19-pentaoxa-2,4-diazahenicosyl)benzenesulfonamide]
